The source of these data is ChEMBL document CHEMBL4402566, “2-Substituted α,β-Methylene-ADP Derivatives: Potent Competitive Ecto-5'-nucleotidase (CD73) Inhibitors with Variable Binding Modes” (J Med Chem, 2020).

Data set [1] concerns the target T1, 5'-nucleotidase (Rattus norvegicus, UniProt P21588).
T1 sequence (P21588 whole entry): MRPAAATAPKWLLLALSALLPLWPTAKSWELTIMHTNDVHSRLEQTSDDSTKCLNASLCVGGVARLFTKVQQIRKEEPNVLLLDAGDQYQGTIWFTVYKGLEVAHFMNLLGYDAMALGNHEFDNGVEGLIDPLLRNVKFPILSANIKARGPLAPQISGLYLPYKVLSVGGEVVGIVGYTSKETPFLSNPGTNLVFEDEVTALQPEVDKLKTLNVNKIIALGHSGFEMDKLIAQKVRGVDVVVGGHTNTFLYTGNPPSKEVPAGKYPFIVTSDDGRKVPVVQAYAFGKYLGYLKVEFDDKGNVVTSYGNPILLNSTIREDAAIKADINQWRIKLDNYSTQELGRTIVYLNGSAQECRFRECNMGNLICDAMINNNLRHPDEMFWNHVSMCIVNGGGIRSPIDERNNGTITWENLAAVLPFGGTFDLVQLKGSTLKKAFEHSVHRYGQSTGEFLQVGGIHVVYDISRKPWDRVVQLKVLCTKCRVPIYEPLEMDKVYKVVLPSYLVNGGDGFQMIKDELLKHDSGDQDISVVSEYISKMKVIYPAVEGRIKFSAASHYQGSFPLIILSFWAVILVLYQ
Description: Inhibition of purified recombinant soluble rat CD73 expressed in Sf9 cells [3H]AMP as substrate incubated for 25 mins by scintillation counting method. An outline of the steps:
(§1)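 Radiometric CD73 assay in 25 mM Tris, 140 mM NaCl, 25 mM NaH2PO4, pH 7.4. Enzyme per vial: rat CD73 1.63 ng, human CD73 0.365 ng, MDA-MB-231 membranes 7.4 ng protein. […] 25 min at 37 °C, shaking. Stopped with cold LaCl3/sodium acetate pH 4.0 to precipitate substrate. Filtrate counted by scintillation. Full curves; Ki from IC50 via Cheng–Prusoff.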

Data set [2] concerns the target T2, 5'-nucleotidase (Homo sapiens, UniProt P21589). Nature of the data set: Inhibition of native CD73 in human MDA-MB-231 cell membrane preparations [3H]AMP as substrate incubated for 25 mins by scintillation counting method. The format is cell membranes. An outline of the steps: as §1
Data set [3] has as its target P2Y purinoceptor 1 (Homo sapiens) (UniProt P47900). Nature of the data set: Activation of recombinant human P2Y1 receptor expressed in human 1321N1 cells assessed as stimulation of calcium mobilization at 10 uM by fluorescence based assay. Type of data set: functional, cell-based. (Calcium assays in cells follow changes in intracellular calcium, usually with a dye or a luminescent sensor.)

A short description of data set [4]: Metabolic stability in human blood plasma assessed as compound degradation at 200 uM incubated for 5 hrs at 37 degC by LC-MS analysis. The format is ADME, cell-free. Conditions: read-out: Drug degradation. An outline of the steps:
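Human plasma from healthy donors added to aqueous compound solution, 200 μM final. Incubated at 37 °C for 5 h. Supernatants analysed by LC-MS as percentage of compound remaining over time. Three separate experiments, each in duplicate.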

Data set [5] in a line: Metabolic stability in rat liver microsomes assessed as compound degradation at 200 uM after 30 mins in presence of NADPH regenerative system at 37 degC by LC-MS analysis. Conditions: read-out: Drug degradation. The format is ADME, Microsome. The procedure, abridged: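 Rat liver microsomes (2 mg) incubated with compound at 200 μM in 2 mL at 37 °C for various times. Stopped with ice-cold acetonitrile and centrifuged. Supernatant analysed by LC-MS as percentage remaining. Three separate experiments in duplicate.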
(Liver microsomes are a subcellular fraction often used to study metabolism.)

The target of data set [6] is P2Y purinoceptor 12 (Homo sapiens) (UniProt Q9H244). Description: Activation of recombinant human P2Y12 receptor expressed in CHOK1 cells assessed as stimulation of beta-arrestin recruitment at 10 uM incubated for 90 mins by luminescence based assay. On the technique in general: Activated receptors often draw arrestin, which recruitment assays turn into a signal.
P2Y purinoceptor 12 (Homo sapiens), sequence (Q9H244 whole entry): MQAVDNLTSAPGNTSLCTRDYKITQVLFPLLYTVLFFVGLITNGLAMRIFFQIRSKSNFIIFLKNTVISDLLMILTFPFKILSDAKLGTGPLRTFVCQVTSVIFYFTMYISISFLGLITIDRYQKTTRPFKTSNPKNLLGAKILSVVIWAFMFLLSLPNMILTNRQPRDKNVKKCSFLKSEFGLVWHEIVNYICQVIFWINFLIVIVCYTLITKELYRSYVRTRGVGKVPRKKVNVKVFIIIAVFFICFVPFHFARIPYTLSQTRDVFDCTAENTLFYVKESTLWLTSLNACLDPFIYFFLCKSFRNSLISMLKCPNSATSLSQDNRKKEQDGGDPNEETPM
Data set [7] deals with T2, 5'-nucleotidase. Description: Inhibition of purified recombinant soluble human CD73 expressed in Sf9 cells [3H]AMP as substrate incubated for 25 mins by scintillation counting method. The procedure, abridged:
as §1

The target in data set [8] is T3, Ectonucleotide pyrophosphatase/phosphodiesterase family member 1 (Homo sapiens) (UniProt P22413).
T3 sequence (whole entry): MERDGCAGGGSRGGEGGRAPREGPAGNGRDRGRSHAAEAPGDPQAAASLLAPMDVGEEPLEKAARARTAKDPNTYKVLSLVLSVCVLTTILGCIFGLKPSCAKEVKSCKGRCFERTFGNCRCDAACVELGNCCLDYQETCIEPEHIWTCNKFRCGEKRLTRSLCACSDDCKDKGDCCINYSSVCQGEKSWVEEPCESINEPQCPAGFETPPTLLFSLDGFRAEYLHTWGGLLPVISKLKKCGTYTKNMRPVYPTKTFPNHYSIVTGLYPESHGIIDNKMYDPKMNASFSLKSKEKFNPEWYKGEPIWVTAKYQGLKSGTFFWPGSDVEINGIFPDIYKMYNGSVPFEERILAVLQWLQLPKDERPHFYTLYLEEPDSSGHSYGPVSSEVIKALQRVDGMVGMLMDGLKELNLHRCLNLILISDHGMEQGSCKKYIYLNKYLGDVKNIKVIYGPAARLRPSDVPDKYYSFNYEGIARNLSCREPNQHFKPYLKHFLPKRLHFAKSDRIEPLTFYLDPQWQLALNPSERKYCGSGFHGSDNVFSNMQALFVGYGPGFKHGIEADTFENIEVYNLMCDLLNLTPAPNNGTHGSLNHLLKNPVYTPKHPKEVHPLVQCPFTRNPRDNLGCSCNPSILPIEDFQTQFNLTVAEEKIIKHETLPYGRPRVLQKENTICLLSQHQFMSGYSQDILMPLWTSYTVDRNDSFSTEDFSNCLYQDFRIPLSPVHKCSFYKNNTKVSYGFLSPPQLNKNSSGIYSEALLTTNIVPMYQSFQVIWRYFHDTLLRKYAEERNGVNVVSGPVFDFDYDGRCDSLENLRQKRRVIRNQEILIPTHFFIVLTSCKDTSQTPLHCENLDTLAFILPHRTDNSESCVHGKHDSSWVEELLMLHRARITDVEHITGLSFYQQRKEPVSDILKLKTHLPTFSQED
Description: Inhibition of human recombinant NPP1 at 10 uM using p-nitrophenyl thymidine monophosphate substrate incubated for 30 mins by colorimetry.

In data set [9] the target is Autotaxin (Homo sapiens) (UniProt Q13822). Nature of the data set: Inhibition of human recombinant NPP2 at 10 uM using p-nitrophenyl thymidine monophosphate substrate incubated for 30 mins by colorimetry.
Data set [10] concerns the target T4, Ectonucleotide pyrophosphatase/phosphodiesterase family member 3 (Homo sapiens) (UniProt O14638).
T4 sequence (whole entry): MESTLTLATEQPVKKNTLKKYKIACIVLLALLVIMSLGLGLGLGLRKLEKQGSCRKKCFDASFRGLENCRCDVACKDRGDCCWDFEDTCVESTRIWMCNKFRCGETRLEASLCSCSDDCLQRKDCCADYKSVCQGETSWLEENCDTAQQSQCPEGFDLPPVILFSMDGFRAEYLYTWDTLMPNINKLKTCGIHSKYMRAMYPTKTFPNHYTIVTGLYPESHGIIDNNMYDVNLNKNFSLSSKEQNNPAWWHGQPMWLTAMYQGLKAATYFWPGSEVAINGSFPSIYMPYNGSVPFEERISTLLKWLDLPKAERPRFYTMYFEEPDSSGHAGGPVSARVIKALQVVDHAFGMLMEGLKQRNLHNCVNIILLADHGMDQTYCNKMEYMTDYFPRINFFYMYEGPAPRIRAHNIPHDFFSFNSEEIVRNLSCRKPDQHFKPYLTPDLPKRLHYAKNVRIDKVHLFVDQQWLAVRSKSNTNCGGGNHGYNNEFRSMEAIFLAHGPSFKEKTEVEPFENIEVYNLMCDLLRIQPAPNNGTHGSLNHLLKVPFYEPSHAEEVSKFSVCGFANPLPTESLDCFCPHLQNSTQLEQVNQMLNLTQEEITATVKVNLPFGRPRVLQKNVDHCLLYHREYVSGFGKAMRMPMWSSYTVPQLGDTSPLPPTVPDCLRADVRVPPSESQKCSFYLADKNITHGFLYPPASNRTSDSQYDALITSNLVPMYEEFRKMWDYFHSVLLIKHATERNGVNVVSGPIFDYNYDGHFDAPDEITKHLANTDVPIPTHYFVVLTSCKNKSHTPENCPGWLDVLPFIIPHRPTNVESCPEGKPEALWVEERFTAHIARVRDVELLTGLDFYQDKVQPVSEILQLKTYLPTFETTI
Nature of the data set: Inhibition of human recombinant NPP3 at 10 uM using p-nitrophenyl thymidine monophosphate substrate incubated for 30 mins by colorimetry.

A short description of data set [11]: Selectivity index, ratio of Ki for inhibition of purified recombinant soluble rat CD73 expressed in Sf9 cells to Ki for inhibition of purified recombinant soluble human CD73 expressed in Sf9 cells.
For data set [12], the target named is T2, 5'-nucleotidase. Nature of the data set: Inhibition of human CD73.
Data set [13] concerns the target T1, 5'-nucleotidase. Description: Inhibition of rat CD73. An outline of the steps:
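Recombinant soluble rat CD73 expressed in Sf9 insect cells (1.63 ng per vial). Buffer was 25 mM Tris, 140 mM NaCl, 25 mM NaH2PO4, pH 7.4. […] Stopped with LaCl3/sodium acetate pH 4.0 to precipitate unreacted substrate, then filtered; adenosine in the filtrate counted by scintillation. Ki derived from IC50 by Cheng–Prusoff.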

Data set [14] is described as follows: Metabolic stability in rat liver microsomes assessed as intact compound level at 200 uM after 2 hrs in presence of NADPH regenerative system at 37 degC by LC-MS analysis. Conditions: read-out: Stability. Type of data set: ADME, Microsome.
A short description of data set [15]: Drug metabolism in rat liver microsomes at 200 uM after 2 hrs in presence of NADPH regenerative system at 37 degC by LC-MS analysis. Type of data set: ADME, Microsome. Conditions: read-out: Drug metabolism.

Active and inactive are the calls of the source. The rule behind the calls is not given here.

T2 sequence (P21589 whole entry): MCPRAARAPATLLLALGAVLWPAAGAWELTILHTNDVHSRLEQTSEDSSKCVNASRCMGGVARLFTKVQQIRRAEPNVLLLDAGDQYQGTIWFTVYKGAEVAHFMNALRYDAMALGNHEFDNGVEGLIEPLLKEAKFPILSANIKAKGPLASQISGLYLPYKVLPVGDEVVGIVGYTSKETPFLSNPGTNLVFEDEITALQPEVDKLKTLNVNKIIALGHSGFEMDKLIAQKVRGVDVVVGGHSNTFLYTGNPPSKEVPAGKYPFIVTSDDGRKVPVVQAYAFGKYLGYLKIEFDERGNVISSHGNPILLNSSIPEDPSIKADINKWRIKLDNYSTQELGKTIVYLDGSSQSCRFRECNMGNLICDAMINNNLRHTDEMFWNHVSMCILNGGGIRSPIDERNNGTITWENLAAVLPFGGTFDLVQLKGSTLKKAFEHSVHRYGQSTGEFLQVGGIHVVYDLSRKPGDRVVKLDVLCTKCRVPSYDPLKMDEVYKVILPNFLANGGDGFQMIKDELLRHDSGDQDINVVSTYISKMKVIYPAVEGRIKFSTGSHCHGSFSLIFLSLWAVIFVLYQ
P2Y purinoceptor 1 (Homo sapiens), sequence (P47900 whole entry): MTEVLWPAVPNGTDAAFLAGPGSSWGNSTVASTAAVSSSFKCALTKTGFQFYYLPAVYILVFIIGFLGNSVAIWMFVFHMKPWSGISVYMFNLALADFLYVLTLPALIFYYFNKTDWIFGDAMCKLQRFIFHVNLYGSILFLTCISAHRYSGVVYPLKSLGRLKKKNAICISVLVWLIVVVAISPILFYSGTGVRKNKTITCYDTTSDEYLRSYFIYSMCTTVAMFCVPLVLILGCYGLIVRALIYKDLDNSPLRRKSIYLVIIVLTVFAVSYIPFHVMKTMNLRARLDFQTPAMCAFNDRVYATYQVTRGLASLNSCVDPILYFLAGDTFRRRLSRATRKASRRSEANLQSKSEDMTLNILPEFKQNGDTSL

Turning to `Nc1ncnc2c1ncn2[C@@H]1O[C@H](COP(=O)(O)CP(=O)(O)O)[C@@H](O)[C@H]1O` [PHOSPHOMETHYLPHOSPHONIC ACID ADENOSYL ESTER], the results for the Ki in data set [1] and in data set [2] were 197 nM and 207 nM, respectively. The result in data set [3] and in data set [6] was Active. The metabolised at 5 h, 200 µM in data set [4] is ≤ 50%. For the same compound, in data set [5], the metabolised at 0.5 h, 200 µM worked out at 100%.
As for `Nc1nc(SCCC2CCCCC2)nc2c1ncn2[C@@H]1O[C@H](COP(=O)(O)CP(=O)(O)O)[C@@H](O)[C@H]1O`, the Ki was determined as 56.6 nM in data set [1], 46.9 nM in data set [7] and 49.1 nM in data set [2]. Also, the inhibition entry in data set [8], in data set [9] and in data set [10] was “inactive” each time. The outcome in data set [3] and in data set [6] was inactive.
`NNc1nc(N)c2ncn([C@@H]3O[C@H](COP(=O)(O)CP(=O)(O)O)[C@@H](O)[C@H]3O)c2n1`: the Ki in data set [1] was determined as 116 nM; in [7], 15.5 nM; in [2], 15.4 nM. Also, the Ratio Ki in data set [11] stood at 7.5.
The like results for `Nc1nc(N2CCNCC2)nc2c1ncn2[C@@H]1O[C@H](COP(=O)(O)CP(=O)(O)O)[C@@H](O)[C@H]1O` were, in that order, 2290 nM, 184 nM, 238 nM and 12.5.
Consider `Nc1nc(Cl)c2ncn([C@@H]3O[C@H](COP(=O)(O)CP(=O)(O)O)[C@@H](O)[C@H]3O)c2n1`, for which the Ki in data set [1] was 268 nM; in [7], 23.6 nM; in data set [2], 32.2 nM. The Ratio Ki in [11] amounted to 6.3. In addition, the inhibition result in data set [8], in data set [9] and in data set [10] was “inactive” throughout. For the same compound, the result in data set [3] and in data set [6] was inactive.
As for `Nc1nc(Cl)nc2c1ncn2[C@@H]1O[C@H](COP(=O)(O)CP(=O)(O)O)[C@@H](O)[C@H]1O`, the values for the Ki in [1], in data set [7] and in data set [2] were 18.6 nM, 5.93 nM and 4.57 nM, respectively. In addition, the inhibition result in data set [8], in data set [9] and in [10] was “inactive” in each case. Moreover, the result in data set [3] and in [6] was inactive.
Take `CN(Cc1ccccc1)c1nc(Cl)nc2c1ncn2[C@@H]1O[C@H](COP(=O)(O)CP(=O)(O)O)[C@@H](O)[C@H]1O`: the inhibition constant (Ki) in [12] is 0.318 nM; in data set [13], 0.746 nM.
`Nc1nc(I)nc2c1ncn2[C@@H]1O[C@H](COP(=O)(O)CP(=O)(O)O)[C@@H](O)[C@H]1O`: the values for the Ki in data set [1], in data set [7] and in [2] were 15.1 nM, 3.59 nM and 3.33 nM, respectively. Further, the inhibition result in data set [8], in data set [9] and in data set [10] was “inactive” throughout. In addition, in [4], the metabolised at 5 h, 200 µM was < 25%. Moreover, in [14], the remaining at 2 h, 200 µM stood at 100%. In data set [15], the metabolised at 2 h, 200 µM was < 40%.
As for `Nc1ncnc2c1ncn2[C@@H]1O[C@H](COP(=O)(O)OP(=O)(O)O)[C@@H](O)[C@H]1O`, the result in [3] and in data set [6] was Active.
Consider `Nc1nc(=O)[nH]c2c1ncn2[C@@H]1O[C@H](COP(=O)(O)CP(=O)(O)O)[C@@H](O)[C@H]1O`, for which, in [1], the inhibitory constant (Ki) is 326 nM.
Regarding `Nc1nc2c(ncn2[C@@H]2O[C@H](COP(=O)(O)CP(=O)(O)O)[C@@H](O)[C@H]2O)c(=O)[nH]1` [PHOSPHOMETHYLPHOSPHONIC ACID GUANOSYL ESTER], the Ki in data set [1] is 1110 nM; in data set [7], 410 nM; in data set [2], 255 nM.
With `Nc1nc(N)c2ncn([C@@H]3O[C@H](COP(=O)(O)CP(=O)(O)O)[C@@H](O)[C@H]3O)c2n1`, the values for the Ki in data set [1], in data set [7] and in data set [2] were 90.6 nM, 38.8 nM and 35.7 nM, respectively.
The like results for `C=CCSc1nc(N)c2ncn([C@@H]3O[C@H](COP(=O)(O)CP(=O)(O)O)[C@@H](O)[C@H]3O)c2n1` were, in that order, 65.7 nM, 61.9 nM and 65.4 nM.

One may read the Ki as the equilibrium dissociation constant of an inhibitor or competing ligand from its target.
